ChEMBL document CHEMBL3817728, “Synthesis, Evaluation, and Mechanism Study of Novel Indole-Chalcone Derivatives Exerting Effective Antitumor Activity Through Microtubule Destabilization in Vitro and in Vivo” (J Med Chem, 2016)
pIC50: −log10 of the molar value.

System: A549
Assay: Cytotoxicity against human A549 cells assessed as cell viability after 48 hrs by MTT assay
Format: functional, cell-based
Conditions: A549, 48 h
In short: (§1)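 Cancer cell lines treated with compound for 48 h, and viability read by MTT assay. IC50 given as mean ± SD from at least three independent experiments.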

Compound	pIC50
COc1cc(C(=O)/C=C/c2cn(C)c3cccc(OC)c23)cc(OC)c1OC	< 6.00
COc1ccc2c(/C=C/C(=O)c3ccc(OC)c4c3OC(C)(C)C=C4)cn(C)c2c1	7.24
COc1ccc(C(=O)/C=C/c2c[nH]c3cccc(OC)c23)c2c1C=CC(C)(C)O2	< 6.00
COc1cc(C(=O)/C=C/c2c[nH]c3cccc(OC)c23)cc(OC)c1OC	< 6.00
CCn1cc(/C=C(\C)C(=O)c2cc(OC)c(OC)c(OC)c2)c2ccc(OC)cc21	7.41
COc1ccc2c(/C=C(\C)C(=O)c3cc(OC)c(OC)c(OC)c3)cn(CCBr)c2c1	6.90
COc1ccc2[nH]cc(/C=C/C(=O)c3cc(OC)c(OC)c(OC)c3)c2c1	< 6.00
COc1cc(C(=O)/C=C/c2ccc3[nH]ccc3c2)cc(OC)c1OC	7.48
COc1ccc2c(c1)c(/C=C/C(=O)c1cc(OC)c(OC)c(OC)c1)cn2C	6.79
COc1ccc2c(/C=C(\C)C(=O)c3cc(OC)c(OC)c(OC)c3)cn(CCO)c2c1	7.60
COc1cc(C(=O)/C=C/c2ccc3c(ccn3C)c2)cc(OC)c1OC	7.28
CCCn1cc(/C=C(\C)C(=O)c2cc(OC)c(OC)c(OC)c2)c2ccc(OC)cc21	6.29
COc1cc(C(=O)/C=C/c2cccc3c2ccn3C)cc(OC)c1OC	7.52
COc1cc(C(=O)/C(C)=C/c2cn(C)c3cccc(OC)c23)cc(OC)c1OC	< 6.00
COc1ccc2[nH]cc(/C=C/C(=O)c3ccc(OC)c4c3OC(C)(C)C=C4)c2c1	6.57
C=Cn1cc(/C=C(\C)C(=O)c2cc(OC)c(OC)c(OC)c2)c2ccc(OC)cc21	7.05
COc1cc(C(=O)/C(C)=C/c2c[nH]c3cccc(OC)c23)cc(OC)c1OC	< 6.00
COc1ccc2c(/C=C/C(=O)c3cc(OC)c(OC)c(OC)c3)c[nH]c2c1	6.65

System: not listed separately
Assay: Cytotoxicity against human HCT8 cells assessed as cell viability after 48 hrs by MTT assay
Format: functional, cell-based
Conditions: HCT-8, 48 h
In short: as §1

Compound	pIC50
COc1cc(C(=O)/C=C/c2cn(C)c3cccc(OC)c23)cc(OC)c1OC	< 6.00
COc1ccc2c(/C=C/C(=O)c3ccc(OC)c4c3OC(C)(C)C=C4)cn(C)c2c1	7.06
COc1ccc(C(=O)/C=C/c2c[nH]c3cccc(OC)c23)c2c1C=CC(C)(C)O2	< 6.00
COc1cc(C(=O)/C=C/c2c[nH]c3cccc(OC)c23)cc(OC)c1OC	< 6.00
CCn1cc(/C=C(\C)C(=O)c2cc(OC)c(OC)c(OC)c2)c2ccc(OC)cc21	7.25
COc1ccc2c(/C=C(\C)C(=O)c3cc(OC)c(OC)c(OC)c3)cn(CCBr)c2c1	6.77
COc1ccc2[nH]cc(/C=C/C(=O)c3cc(OC)c(OC)c(OC)c3)c2c1	< 6.00
COc1cc(C(=O)/C=C/c2ccc3[nH]ccc3c2)cc(OC)c1OC	7.47
COc1ccc2c(c1)c(/C=C/C(=O)c1cc(OC)c(OC)c(OC)c1)cn2C	6.50
COc1ccc2c(/C=C(\C)C(=O)c3cc(OC)c(OC)c(OC)c3)cn(CCO)c2c1	7.70
COc1cc(C(=O)/C=C/c2ccc3c(ccn3C)c2)cc(OC)c1OC	7.17
CCCn1cc(/C=C(\C)C(=O)c2cc(OC)c(OC)c(OC)c2)c2ccc(OC)cc21	6.17
COc1cc(C(=O)/C=C/c2cccc3c2ccn3C)cc(OC)c1OC	7.39
COc1cc(C(=O)/C(C)=C/c2cn(C)c3cccc(OC)c23)cc(OC)c1OC	< 6.00
COc1ccc2[nH]cc(/C=C/C(=O)c3ccc(OC)c4c3OC(C)(C)C=C4)c2c1	6.25
C=Cn1cc(/C=C(\C)C(=O)c2cc(OC)c(OC)c(OC)c2)c2ccc(OC)cc21	7.10
COc1cc(C(=O)/C(C)=C/c2c[nH]c3cccc(OC)c23)cc(OC)c1OC	< 6.00
COc1ccc2c(/C=C/C(=O)c3cc(OC)c(OC)c(OC)c3)c[nH]c2c1	6.56

System: A2780
Assay: Cytotoxicity against human A2780 cells assessed as cell viability after 48 hrs by MTT assay
Format: functional, cell-based
Conditions: A2780, 48 h
In short: as §1

Compound	pIC50
COc1cc(C(=O)/C=C/c2cn(C)c3cccc(OC)c23)cc(OC)c1OC	< 6.00
COc1ccc2c(/C=C/C(=O)c3ccc(OC)c4c3OC(C)(C)C=C4)cn(C)c2c1	7.21
COc1ccc(C(=O)/C=C/c2c[nH]c3cccc(OC)c23)c2c1C=CC(C)(C)O2	< 6.00
COc1cc(C(=O)/C=C/c2c[nH]c3cccc(OC)c23)cc(OC)c1OC	< 6.00
CCn1cc(/C=C(\C)C(=O)c2cc(OC)c(OC)c(OC)c2)c2ccc(OC)cc21	7.68
COc1ccc2c(/C=C(\C)C(=O)c3cc(OC)c(OC)c(OC)c3)cn(CCBr)c2c1	6.56
COc1ccc2[nH]cc(/C=C/C(=O)c3cc(OC)c(OC)c(OC)c3)c2c1	< 6.00
COc1cc(C(=O)/C=C/c2ccc3[nH]ccc3c2)cc(OC)c1OC	7.55
COc1ccc2c(c1)c(/C=C/C(=O)c1cc(OC)c(OC)c(OC)c1)cn2C	6.55
COc1ccc2c(/C=C(\C)C(=O)c3cc(OC)c(OC)c(OC)c3)cn(CCO)c2c1	7.51
COc1cc(C(=O)/C=C/c2ccc3c(ccn3C)c2)cc(OC)c1OC	7.35
CCCn1cc(/C=C(\C)C(=O)c2cc(OC)c(OC)c(OC)c2)c2ccc(OC)cc21	6.22
COc1cc(C(=O)/C=C/c2cccc3c2ccn3C)cc(OC)c1OC	7.64
COc1cc(C(=O)/C(C)=C/c2cn(C)c3cccc(OC)c23)cc(OC)c1OC	< 6.00
COc1ccc2[nH]cc(/C=C/C(=O)c3ccc(OC)c4c3OC(C)(C)C=C4)c2c1	6.40
C=Cn1cc(/C=C(\C)C(=O)c2cc(OC)c(OC)c(OC)c2)c2ccc(OC)cc21	7.31
COc1cc(C(=O)/C(C)=C/c2c[nH]c3cccc(OC)c23)cc(OC)c1OC	< 6.00
COc1ccc2c(/C=C/C(=O)c3cc(OC)c(OC)c(OC)c3)c[nH]c2c1	6.93

System: MCF7
Assay: Cytotoxicity against human MCF7 cells assessed as cell viability after 48 hrs by MTT assay
Format: functional, cell-based
Conditions: MCF7, 48 h
In short: as §1

Compound	pIC50
COc1cc(C(=O)/C=C/c2cn(C)c3cccc(OC)c23)cc(OC)c1OC	< 6.00
COc1ccc2c(/C=C/C(=O)c3ccc(OC)c4c3OC(C)(C)C=C4)cn(C)c2c1	7.35
COc1ccc(C(=O)/C=C/c2c[nH]c3cccc(OC)c23)c2c1C=CC(C)(C)O2	< 6.00
COc1cc(C(=O)/C=C/c2c[nH]c3cccc(OC)c23)cc(OC)c1OC	< 6.00
CCn1cc(/C=C(\C)C(=O)c2cc(OC)c(OC)c(OC)c2)c2ccc(OC)cc21	7.49
COc1ccc2c(/C=C(\C)C(=O)c3cc(OC)c(OC)c(OC)c3)cn(CCBr)c2c1	6.41
COc1ccc2[nH]cc(/C=C/C(=O)c3cc(OC)c(OC)c(OC)c3)c2c1	< 6.00
COc1cc(C(=O)/C=C/c2ccc3[nH]ccc3c2)cc(OC)c1OC	7.55
COc1ccc2c(c1)c(/C=C/C(=O)c1cc(OC)c(OC)c(OC)c1)cn2C	6.64
COc1ccc2c(/C=C(\C)C(=O)c3cc(OC)c(OC)c(OC)c3)cn(CCO)c2c1	7.85
COc1cc(C(=O)/C=C/c2ccc3c(ccn3C)c2)cc(OC)c1OC	7.21
CCCn1cc(/C=C(\C)C(=O)c2cc(OC)c(OC)c(OC)c2)c2ccc(OC)cc21	6.30
COc1cc(C(=O)/C=C/c2cccc3c2ccn3C)cc(OC)c1OC	7.42
COc1cc(C(=O)/C(C)=C/c2cn(C)c3cccc(OC)c23)cc(OC)c1OC	< 6.00
COc1ccc2[nH]cc(/C=C/C(=O)c3ccc(OC)c4c3OC(C)(C)C=C4)c2c1	6.11
C=Cn1cc(/C=C(\C)C(=O)c2cc(OC)c(OC)c(OC)c2)c2ccc(OC)cc21	7.19
COc1cc(C(=O)/C(C)=C/c2c[nH]c3cccc(OC)c23)cc(OC)c1OC	< 6.00
COc1ccc2c(/C=C/C(=O)c3cc(OC)c(OC)c(OC)c3)c[nH]c2c1	6.61

System: not listed separately
Assay: Cytotoxicity against human Bel7402 cells assessed as cell viability after 48 hrs by MTT assay
Format: functional, cell-based
Conditions: Bel-7402, 48 h
In short: as §1

Compound	pIC50
COc1cc(C(=O)/C=C/c2cn(C)c3cccc(OC)c23)cc(OC)c1OC	< 6.00
COc1ccc2c(/C=C/C(=O)c3ccc(OC)c4c3OC(C)(C)C=C4)cn(C)c2c1	7.01
COc1ccc(C(=O)/C=C/c2c[nH]c3cccc(OC)c23)c2c1C=CC(C)(C)O2	< 6.00
COc1cc(C(=O)/C=C/c2c[nH]c3cccc(OC)c23)cc(OC)c1OC	< 6.00
CCn1cc(/C=C(\C)C(=O)c2cc(OC)c(OC)c(OC)c2)c2ccc(OC)cc21	7.82
COc1ccc2c(/C=C(\C)C(=O)c3cc(OC)c(OC)c(OC)c3)cn(CCBr)c2c1	6.59
COc1ccc2[nH]cc(/C=C/C(=O)c3cc(OC)c(OC)c(OC)c3)c2c1	< 6.00
COc1cc(C(=O)/C=C/c2ccc3[nH]ccc3c2)cc(OC)c1OC	7.47
COc1ccc2c(c1)c(/C=C/C(=O)c1cc(OC)c(OC)c(OC)c1)cn2C	6.59
COc1ccc2c(/C=C(\C)C(=O)c3cc(OC)c(OC)c(OC)c3)cn(CCO)c2c1	7.68
COc1cc(C(=O)/C=C/c2ccc3c(ccn3C)c2)cc(OC)c1OC	7.11
CCCn1cc(/C=C(\C)C(=O)c2cc(OC)c(OC)c(OC)c2)c2ccc(OC)cc21	6.21
COc1cc(C(=O)/C=C/c2cccc3c2ccn3C)cc(OC)c1OC	7.49
COc1cc(C(=O)/C(C)=C/c2cn(C)c3cccc(OC)c23)cc(OC)c1OC	< 6.00
COc1ccc2[nH]cc(/C=C/C(=O)c3ccc(OC)c4c3OC(C)(C)C=C4)c2c1	6.34
C=Cn1cc(/C=C(\C)C(=O)c2cc(OC)c(OC)c(OC)c2)c2ccc(OC)cc21	7.04
COc1cc(C(=O)/C(C)=C/c2c[nH]c3cccc(OC)c23)cc(OC)c1OC	< 6.00
COc1ccc2c(/C=C/C(=O)c3cc(OC)c(OC)c(OC)c3)c[nH]c2c1	6.45

System: HeLa
Assay: Cytotoxicity against human HeLa cells assessed as cell viability after 48 hrs by MTT assay
Format: functional, cell-based
Conditions: not given
In short: as §1

Compound	pIC50
COc1cc(C(=O)/C=C/c2cn(C)c3cccc(OC)c23)cc(OC)c1OC	< 6.00
COc1ccc2c(/C=C/C(=O)c3ccc(OC)c4c3OC(C)(C)C=C4)cn(C)c2c1	7.03
COc1ccc(C(=O)/C=C/c2c[nH]c3cccc(OC)c23)c2c1C=CC(C)(C)O2	< 6.00
COc1cc(C(=O)/C=C/c2c[nH]c3cccc(OC)c23)cc(OC)c1OC	< 6.00
CCn1cc(/C=C(\C)C(=O)c2cc(OC)c(OC)c(OC)c2)c2ccc(OC)cc21	7.19
COc1ccc2c(/C=C(\C)C(=O)c3cc(OC)c(OC)c(OC)c3)cn(CCBr)c2c1	6.84
COc1ccc2[nH]cc(/C=C/C(=O)c3cc(OC)c(OC)c(OC)c3)c2c1	< 6.00
COc1cc(C(=O)/C=C/c2ccc3[nH]ccc3c2)cc(OC)c1OC	7.66
COc1ccc2c(c1)c(/C=C/C(=O)c1cc(OC)c(OC)c(OC)c1)cn2C	6.27
COc1ccc2c(/C=C(\C)C(=O)c3cc(OC)c(OC)c(OC)c3)cn(CCO)c2c1	7.46
COc1cc(C(=O)/C=C/c2ccc3c(ccn3C)c2)cc(OC)c1OC	7.24
CCCn1cc(/C=C(\C)C(=O)c2cc(OC)c(OC)c(OC)c2)c2ccc(OC)cc21	6.27
COc1cc(C(=O)/C=C/c2cccc3c2ccn3C)cc(OC)c1OC	7.51
COc1cc(C(=O)/C(C)=C/c2cn(C)c3cccc(OC)c23)cc(OC)c1OC	< 6.00
COc1ccc2[nH]cc(/C=C/C(=O)c3ccc(OC)c4c3OC(C)(C)C=C4)c2c1	6.49
C=Cn1cc(/C=C(\C)C(=O)c2cc(OC)c(OC)c(OC)c2)c2ccc(OC)cc21	7.17
COc1cc(C(=O)/C(C)=C/c2c[nH]c3cccc(OC)c23)cc(OC)c1OC	< 6.00
COc1ccc2c(/C=C/C(=O)c3cc(OC)c(OC)c(OC)c3)c[nH]c2c1	6.58
